In the library only some 3.1% were active in any assay of this set; here they are far more common.
core dimer inh – HCV core protein dimerization inhibition | actives 0.33% (n = 300,000) | AID 1899 | TR-FRET GST/Flag-core106 dimerization, 1536-well | inhibition, % at 5 µM;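 active = inhibition above the mean of all tested compounds plus 3 SD, set per screening campaign, cut at about 45% in these data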
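Assay system – GST-tagged and Flag-tagged HCV core protein residues 1-106 · Quantity – core106 proteins, GST 13.5 nM and Flag 17 nM · Benchmarks – unlabelled core106 and no-GST-core106 wells · Read-out basis – percent inhibition of core106 dimerization signal · Detection – time-resolved FRET, ex 340 nm, em 617 and 671 nm · Schedule – 4 h at 22.5 °C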
Fh CTSL1 inh – counter-screen for PFM18AAP inhibitors: inhibitors of F. hepatica cathepsin L1; recombinant F. hepatica cathepsin L1, Z-Leu-Arg-MCA fluorescence; inhibition, % at 5.96 µM; actives 0.49% (n = 300,000); AID 1906;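 active = inhibition above the mean of all tested compounds plus 3 SD, set per screening campaign, cut at about 17% in these data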;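 note: 0% = plate median of test compound wells and 100% = 1 µM Z-Phe-Ala-diazomethylketone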
PP1 counter – blocks human PP1-alpha phosphatase, a PP5 counter-screen. purified PP1alpha, OMFP fluorescence. actives 0.9% (n = 320,000). inhibition, % at 6.7 µM. AID 2235. P62136;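 active = inhibition above the mean inhibition of all tested compounds plus 3 SD, computed separately for each screening campaign, cut at about 15% in these data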
PP5 primary – inhibitors of human protein phosphatase 5 (PP5); P53041; purified PP5c, OMFP substrate fluorescence; inhibition, % at 6.7 µM; actives 0.18% (n = 320,000); AID 1987;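 active = inhibition above the campaign's mean inhibition across all tested compounds plus 3 SD, cut at about 9.5% in these data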;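 note: 0% = DMSO only and 100% = 100 µM cantharidin control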
Target sequence (P53041 whole entry, looked up): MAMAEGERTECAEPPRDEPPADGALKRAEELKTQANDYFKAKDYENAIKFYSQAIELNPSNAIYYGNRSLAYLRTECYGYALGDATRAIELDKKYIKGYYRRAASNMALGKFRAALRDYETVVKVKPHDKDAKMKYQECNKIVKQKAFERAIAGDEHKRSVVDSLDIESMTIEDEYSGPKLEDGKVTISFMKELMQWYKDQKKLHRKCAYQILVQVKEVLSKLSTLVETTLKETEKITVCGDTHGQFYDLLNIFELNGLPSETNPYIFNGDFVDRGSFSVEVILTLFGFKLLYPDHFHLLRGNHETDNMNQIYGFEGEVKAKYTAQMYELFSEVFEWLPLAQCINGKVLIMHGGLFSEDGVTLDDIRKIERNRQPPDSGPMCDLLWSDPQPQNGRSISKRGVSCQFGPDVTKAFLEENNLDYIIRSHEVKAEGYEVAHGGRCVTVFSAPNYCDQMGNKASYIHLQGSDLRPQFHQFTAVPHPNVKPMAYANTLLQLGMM
Myeloid diff MLP – compounds promoting myeloid differentiation. ER-HoxA9 myeloid progenitors, lysozyme-GFP differentiation, flow cytometry. calls only at 10 µM. actives 1% (n = 360,000);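 active = normalized GFP-positive differentiation at or above the plate's own cutoff, the solvent-only control mean plus 3 SD; inconclusive = no clear call, values can overlap the other calls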;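 note: cells exposed to compound for four days before flow analysis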
NadD block – inhibitors of Staphylococcus aureus NadD; actives 0.78% (n = 360,000); inhibition, % at 20 µM; purified NadD enzyme, colorimetric absorbance read-out; in the data active = inhibition above about 26%
* hit, by the source's call; i = inactive; ? = inconclusive; . = no result given; + = active, no number; ! = not confirmed by another sample.

SMILES	core dimer inh	Fh CTSL1 inh	PP1 counter	PP5 primary	Myeloid diff MLP	NadD block
Cc1cc(=O)[nH]c(N/N=C/c2c(O)n(-c3ccccc3)c(=O)c3ccccc23)n1	-42	-1	17*	1	i	4
CCN(CC(=O)Nc1c(F)cccc1F)C(=O)C1CCCO1 (centres undefined)	.	.	.	.	i	-2
c1ccc(C2Nc3cccc4cccc(c34)N2)cc1	3	-5	4	3	i	12
COC(=O)c1ccc(NC(=O)CCN2C(=O)C3CC=CCC3C2=O)cc1 (centres undefined)	.	.	-7	4	i	8
Cc1cc(C(=O)OCC(=O)c2cccc([N+](=O)[O-])c2)c2cccc(C)c2n1	88*	1	-2	1	i	6
Cc1cccc(Cc2c(C)nc3c(C(=O)NCc4ccco4)cnn3c2C)c1	12	-1	9	3	+	-1
Cc1ccc2sc(N(CCCN(C)C)C(=O)c3ccc(S(=O)(=O)N4CCc5ccccc5C4)cc3)nc2c1C	-2	3	15*	1	?	16
CCOC(=O)c1cn(-c2ccc([N+](=O)[O-])cc2)c2cc(Cl)c([N+](=O)[O-])cc2c1=O	-14	-3	5	-7	+	10
COc1ccc(N(CC(=O)NC2CCCCC2)C(=O)c2ccc(C)s2)cc1OC	1	5	-1	-2	?	-3
Cc1ccc(C(=O)NC2CCCc3ccccc32)o1 (centres undefined)	0	76*	-4	3	i	4
CSc1ccc(-c2sc(Nc3ccccc3)n[n+]2-c2ccccc2)cc1	-35	-1	17*	5	i	12
COc1cc2ncnc(NCc3ccccc3)c2cc1OC	-2	4	0	2	i	-5
O=C(O)c1cn(Cc2ccccc2)c2ccc(Cl)cc2c1=O	5	10	17*	1	i	-8
Cc1ccc(Nc2ncnc3sc(C)c(C)c23)cc1C	2	0	-3	-1	+	-1
CCC(C)N1C(=O)/C(=C/c2c(NCCCOC(C)C)nc3c(C)cccn3c2=O)SC1=S (centres undefined)	5	3	-2	-4	+	-8
CCCCN(C(=O)CC1CCCC1)c1c(N)n(CCCC)c(=O)[nH]c1=O	.	.	2	1	i	-2
COc1ccc(CCNC(=O)c2cc(-c3ccccc3O)n[nH]2)cc1OC	-1	4	0	0	i	0
CCOC(=O)c1ccc(N=Cc2nc(-c3ccccc3)oc2OC(C)=O)cc1	0	31*	0	2	i	-5
NCCCC(N)(C(=O)O)C(F)F (centres undefined)	0	0	-2	1	+	2
CC(C)c1ccc2c(c1)C1(NN=C(c3ccccc3)S1)C(=O)N2 (centres undefined)	18	5	16*	3	.	16
Cc1ccc2nc(-c3ccc(NC(=O)CSc4nc(N)cc(=O)[nH]4)cc3)sc2c1	30	3	16*	-2	i	15
O=C(O)Cc1ccc(S(=O)(=O)N2CCCC2)s1	.	.	.	.	i	-1
O=C(Nc1ccc2c(c1)N(S(=O)(=O)c1cccs1)CCC2)c1c(F)cccc1Cl	6	-2	-8	1	i	0
Cc1nc(SCC(=O)NCc2ccc3c(c2)OCO3)c(C#N)c2c1CCCC2	17	21*	4	4	i	4
C#CCOCCOCCOCCNc1nc(N2CCN(C(=O)[C@H]([C@@H](C)O)n3cc(CCCCN)nn3)CC2)nc(N2CCN(C(=O)[C@H](CCCCN)n3cc(CCCC)nn3)CC2)n1	7	0	-3	-1	+	-5
SMILES	core dimer inh	Fh CTSL1 inh	PP1 counter	PP5 primary	Myeloid diff MLP	NadD block
CC(C)=CCC/C(C)=C/CNC(=O)CC1C[C@H](C(=O)N2CCCCC2)[C@@]2(C)c3[nH]c4ccccc4c3CCN2C1=O (some centres undefined)	.	.	.	.	i	3
COC(=O)[C@]1(Cc2ccccc2)N[C@H](CN(C)C(=O)COc2ccccc2)[C@@H]2C(=O)N(Cc3ccccc3)C(=O)[C@@H]21	.	.	.	.	i	1
COc1cc(CNc2ccc(N3CCCC3)cc2)cc(Cl)c1OC	-4	-1	11	6	+	21
Cc1ccccc1-c1cc(C(=O)N2CCCC2)c2ccccc2n1	53*	1	2	1	i	9
COc1ccc2c(c1)OC[C@H]1[C@H]2N2C(=O)c3cc(Cl)ccc3NC(=O)[C@@]2(C)[C@H]1c1ccccc1	16	-2	3	6	i	12
CN(c1ccc(C(=O)NCc2ccc3c(c2)OCO3)cc1)S(C)(=O)=O	1	0	-4	-1	i	-1
Clc1cccc(C2Nc3cccc4cccc(c34)N2)c1	47*	-2	3	-6	i	27*
Cc1ccc(CN2CCC(Oc3cccc(C(=O)NCc4cccnc4)c3)CC2)o1	9	-1	-4	2	+	3
COc1cc(/C=C2/SC(=S)N(Cc3ccccc3)C2=O)cc(Cl)c1O	8	3	-2	0	+	12
Cc1ccc(NC(=O)C2CCCN2C(=O)c2cccs2)cc1C (centres undefined)	.	.	-1	2	i	0
CCOC(=O)Cc1csc(SCC(=O)c2c(N)n(CC(C)C)c(=O)n(C)c2=O)n1	2	-7	4	1	i	0
NC(=O)NC(Cc1ccccc1)C(=O)NNC(=O)COc1ccccc1Cl (centres undefined)	.	.	.	.	i	0
CSc1ccc(C2=C/C(=C3/SC(=S)NC3=O)c3ccccc3O2)cc1	.	.	.	.	+	38*
CC1(C(=O)NS(=O)(=O)c2cccs2)CCN1C(=O)C1CC1 (centres undefined)	.	.	.	.	i	-6
CCC(C)[C@H](NC(=O)[C@@H]1CSC2c3ccccc3C(=O)N21)C(=O)NCc1ccco1 (some centres undefined)	13	81*	-3	1	i	3
O=C(Nc1nnc(-c2ccco2)o1)c1ccc([N+](=O)[O-])s1	1	-7	6	-2	+	7
CC(C)Cc1nccs1	-1	-2	1	1	i	1
O=C(NNC(=O)c1csc(-c2cnccc2C(F)(F)F)n1)c1ccc(C(F)(F)F)cc1	-4	23*	-5	1	i	-3
Cc1cccc(OCCNc2ccc([N+](=O)[O-])cn2)c1	0	3	0	0	i	-6
Cc1ccc(-c2nc3cc(NC(=O)C(C)C)ccc3o2)cc1C	1	6	-13	4	i	-12
COc1ccc(/C=N/NS(=O)(=O)c2ccc(F)cc2)cc1COc1cc(F)ccc1[N+](=O)[O-]	48*	3	-5	9	.	14
Cc1[nH]c2ccccc2c1/C=N/Nc1nc(Nc2ccccc2)nc(N2CCOCC2)n1	-9	5	3	5	+	19
Cc1ccccc1C(=O)NNS(=O)(=O)c1ccc(F)cc1	.	.	.	.	i	-5
COc1cc2c(cc1OC)C(c1ccc(C)cc1)NC(=O)C2 (centres undefined)	.	.	.	.	i	2
CC(=O)c1cccc(NC(=O)C(C)OC(=O)c2ccc3ncsc3c2)c1 (centres undefined)	.	.	-3	2	+	-3
N#Cc1c(C(F)(F)F)cc(-c2ccc(F)cc2)nc1SCC(=O)O	7	6	-1	0	i	-12

Screening data (PubChem BioAssay)
